# Calls of active or inactive are those of the source. No cut-off for these calls is given here.
# What was measured:
# Mus musculus [1] = experiment: Antiinflammatory activity in Japanese encephalitis virus GP78 infected BALB/c mouse assessed as decrease in virus-induced IFN-gamma levels at 25 mg/kg, ip twice daily after 8 to 9 days relative to control; format: functional; conditions: route intraperitoneal
# Outline: (§1)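 BALB/c mice (4–5 weeks, either sex; 15 per group) were dosed with RA in PBS at 25 mg/kg i.p. twice daily, from day 1 after infection until the first untreated infected mouse died. IL-12, TNF-α, IFN-γ, MCP-1 and IL-6 in brain tissue lysates were quantified with a mouse cytometric bead array. Statistics used one-way ANOVA with Bonferroni post hoc comparisons.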
# BV-2 [2] = experiment: Antiinflammatory activity in Japanese encephalitis virus GP78 infected mouse BV2 cells assessed as decrease in virus-induced IL12 levels at 25 uM after 18 hrs by Western blot relative to control; format: functional
# Mus musculus [3] = experiment: Antiinflammatory activity in Japanese encephalitis virus GP78 infected BALB/c mouse assessed as increase in IkappaB-alpha levels at 25 mg/kg, ip twice daily after 8 to 9 days relative to control; format: functional, organism-based; parameters: dose 25 mg/kg
# Outline: (§2)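 BALB/c mice (4–5 weeks, either sex; 15 per group) received RA dissolved in PBS at 25 mg/kg i.p. twice daily. Dosing began one day after infection and continued until the first untreated infected mouse died. Brain protein (10 μg) was Western blotted with pNF-κB, IκB-α and Cox-2 antibodies (1:1,000), using β-tubulin as loading reference and HRP chemiluminescence detection. Groups were compared by one-way ANOVA with Bonferroni post hoc tests.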
# Mus musculus [4] = experiment: Antiinflammatory activity in Japanese encephalitis virus GP78 infected BALB/c mouse assessed as decrease in phosphorylated NF-kappaB levels at 25 mg/kg, ip twice daily after 8 to 9 days relative to control; format: functional, organism-based; parameters: dose 25 mg/kg; outline: as §2
# [5] = test system: Japanese encephalitis virus; experiment: Antiviral activity against Japanese encephalitis virus GP78 infected BALB/c mouse assessed as inhibition of viral proteins in mouse brain at 25 mg/kg, ip twice daily after 8 to 9 days by immunoblot; format: functional, organism-based; parameters: dose 25 mg/kg
# [6] = test system: Japanese encephalitis virus; experiment: Antiviral activity against Japanese encephalitis virus GP78 infected BALB/c mouse assessed as reduction of activated microglia in mouse brain at 25 mg/kg, ip twice daily; format: functional, organism-based; parameters: dose 25 mg/kg
# Outline: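 RA was given at 25 mg/kg i.p. twice daily to infected BALB/c mice. Mice were perfused with PBS containing 7 U/ml heparin, then with 2.5% paraformaldehyde. Cryostat brain sections were stained for Iba-1, and star-shaped activated microglia were counted.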
# [7] = test system: Japanese encephalitis virus; experiment: Antiviral activity against Japanese encephalitis virus GP78 infected BALB/c mouse assessed as inhibition of viral mRNA transcript in mouse brain at 25 mg/kg, ip twice daily after 8 to 9 days; format: functional, organism-based; parameters: dose 25 mg/kg
# BV-2 [8] = experiment: Antiinflammatory activity in Japanese encephalitis virus GP78 infected mouse BV2 cells assessed as decrease in virus-induced MCP1 levels at 25 uM after 18 hrs by Western blot relative to control; format: functional
# Mus musculus [9] = experiment: Antiinflammatory activity in Japanese encephalitis virus GP78 infected BALB/c mouse assessed as decrease in virus-induced MCP1 levels at 25 mg/kg, ip twice daily after 8 to 9 days relative to control; format: functional; conditions: route intraperitoneal; outline: as §1
# [10] = test system: Japanese encephalitis virus; experiment: Antiviral activity against Japanese encephalitis virus GP78 infected BALB/c mouse assessed as reduction in mortality rate at 25 mg/kg, ip twice daily administered 1 day post viral-challenge; format: functional; parameters: scale not given: the % may be the effect or the level left; conditions: route intraperitoneal
# Outline: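 Survival was followed in infected BALB/c mice (4–5 weeks, either sex; 15 per group). Animals received RA in PBS at 25 mg/kg i.p. twice daily, from day 1 post-infection until the first untreated infected animal died. Symptoms (limb paralysis, tremor, piloerection, stiffening) were recorded alongside deaths.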
# Mus musculus [11] = experiment: Antiinflammatory activity in Japanese encephalitis virus GP78 infected BALB/c mouse assessed as decrease in virus-induced IL6 levels at 25 mg/kg, ip twice daily after 8 to 9 days relative to control; format: functional; conditions: route intraperitoneal; outline: as §1
# Mus musculus [12] = experiment: Toxicity in BALB/c mouse assessed as behavioral activity at 25 mg/kg, ip twice daily; format: organism-based; parameters: dose 25 mg/kg, route intraperitoneal; conditions: in vivo
# Outline: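 Uninfected BALB/c mice (4–5 weeks, either sex; 15 per group) received RA alone, dissolved in PBS, at 25 mg/kg i.p. twice daily. Behavior was observed and compared with a PBS-injected control group.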
# Mus musculus [13] = experiment: Antiinflammatory activity in Japanese encephalitis virus GP78 infected BALB/c mouse assessed as decrease in Cox2 levels at 25 mg/kg, ip twice daily after 8 to 9 days relative to control; format: functional, organism-based; parameters: dose 25 mg/kg; outline: as §2
# BV-2 [14] = experiment: Antiinflammatory activity in Japanese encephalitis virus GP78 infected mouse BV2 cells assessed as decrease in virus-induced TNFalpha levels at 25 uM after 18 hrs by Western blot relative to control; format: functional
# Mus musculus [15] = experiment: Antiinflammatory activity in Japanese encephalitis virus GP78 infected BALB/c mouse assessed as decrease in virus-induced TNFalpha levels at 25 mg/kg, ip twice daily after 8 to 9 days relative to control; format: functional; conditions: route intraperitoneal; outline: as §1
# BV-2 [16] = experiment: Antiinflammatory activity in Japanese encephalitis virus GP78 infected mouse BV2 cells assessed as decrease in virus-induced IL6 levels at 25 uM after 18 hrs by Western blot relative to control; format: functional
# Mus musculus [17] = experiment: Antiinflammatory activity in Japanese encephalitis virus GP78 infected BALB/c mouse assessed as decrease in virus-induced IL12 levels at 25 mg/kg, ip twice daily after 8 to 9 days relative to control; format: functional; conditions: route intraperitoneal; outline: as §1
# BV-2 [18] = experiment: Antiinflammatory activity in Japanese encephalitis virus GP78 infected mouse BV2 cells assessed as decrease in virus-induced IFN-gamma levels at 25 uM after 18 hrs by Western blot relative to control; format: functional
compound,measurement,setting,value
O=C(/C=C/c1ccc(O)c(O)c1)O[C@H](Cc1ccc(O)c(O)c1)C(=O)O [ROSMARINIC ACID],fold change (FC),Mus musculus [1],6
same,fold change (FC),BV-2 [2],13
same,Activity,Mus musculus [3],Active
same,Activity,Mus musculus [4],Active
same,Activity,[5],Active
same,Activity,[6],Active
same,Activity,[7],Active
same,fold change (FC),BV-2 [8],25
same,fold change (FC),Mus musculus [9],100
same,Activity,[10],20%
same,fold change (FC),Mus musculus [11],9
same,Activity,Mus musculus [12],Non-toxic
same,Activity,Mus musculus [13],Active
same,fold change (FC),BV-2 [14],14
same,fold change (FC),Mus musculus [15],18
same,fold change (FC),BV-2 [16],12.5
same,fold change (FC),Mus musculus [17],5
same,fold change (FC),BV-2 [18],12

# From ChEMBL document CHEMBL1143410, “Antiviral and anti-inflammatory effects of rosmarinic acid in an experimental murine model of Japanese encephalitis” (Antimicrob Agents Chemother, 2007)
